From ChEMBL document CHEMBL1255380, “Small molecule-mediated disruption of Wnt-dependent signaling in tissue regeneration and cancer” (Nat Chem Biol, 2009) come the findings set out here.

The source made the active and inactive calls. No cut-off for these calls is given here.

Test [1] deals with T1, Protein-serine O-palmitoleoyltransferase porcupine (Homo sapiens) (UniProt Q9H237).
T1 sequence (whole entry): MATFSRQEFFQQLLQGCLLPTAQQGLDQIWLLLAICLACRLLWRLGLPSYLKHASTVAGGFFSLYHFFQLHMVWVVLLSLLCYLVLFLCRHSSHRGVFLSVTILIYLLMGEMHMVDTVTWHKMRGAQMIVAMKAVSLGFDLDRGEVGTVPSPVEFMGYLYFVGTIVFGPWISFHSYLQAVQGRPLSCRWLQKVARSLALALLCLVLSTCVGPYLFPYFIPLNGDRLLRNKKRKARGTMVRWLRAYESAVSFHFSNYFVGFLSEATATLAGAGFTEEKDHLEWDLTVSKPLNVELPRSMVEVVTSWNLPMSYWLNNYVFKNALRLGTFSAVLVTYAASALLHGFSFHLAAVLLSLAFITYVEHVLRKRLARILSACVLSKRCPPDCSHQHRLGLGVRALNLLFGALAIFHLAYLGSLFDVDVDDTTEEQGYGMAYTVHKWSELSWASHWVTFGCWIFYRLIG
In words: Inhibition of porcn in HEK293 cell lysate by Western blot analysis. The format is cell-free. The method in brief: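 Lysate (10mM Na2HPO4 pH7.4, […], 1% NP-40) of HEK293 cells transfected with Porcn-myc preincubated 1 hr at 4°C with DMSO, linker or competitor, then NeutrAvidin resin plus biotinylated probe (0.17 mM); rotated overnight at 4°C, washed, eluate analysed by Western blot.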

For test [2], the target named is Axin-2 (Homo sapiens) (UniProt Q9Y2T1). In words: Induction of Axin2 accumulation in human DLD1 cells by Western blot analysis. As to conditions: DLD-1. In kind it is cell-based. Put shortly: (§1)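 DLD-1 cells exposed to IWR compound at 10μM for a 48 hr assay period; protein levels assessed by Western blot of cell lysates.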
Axin-2 (Homo sapiens), sequence (Q9Y2T1 whole entry): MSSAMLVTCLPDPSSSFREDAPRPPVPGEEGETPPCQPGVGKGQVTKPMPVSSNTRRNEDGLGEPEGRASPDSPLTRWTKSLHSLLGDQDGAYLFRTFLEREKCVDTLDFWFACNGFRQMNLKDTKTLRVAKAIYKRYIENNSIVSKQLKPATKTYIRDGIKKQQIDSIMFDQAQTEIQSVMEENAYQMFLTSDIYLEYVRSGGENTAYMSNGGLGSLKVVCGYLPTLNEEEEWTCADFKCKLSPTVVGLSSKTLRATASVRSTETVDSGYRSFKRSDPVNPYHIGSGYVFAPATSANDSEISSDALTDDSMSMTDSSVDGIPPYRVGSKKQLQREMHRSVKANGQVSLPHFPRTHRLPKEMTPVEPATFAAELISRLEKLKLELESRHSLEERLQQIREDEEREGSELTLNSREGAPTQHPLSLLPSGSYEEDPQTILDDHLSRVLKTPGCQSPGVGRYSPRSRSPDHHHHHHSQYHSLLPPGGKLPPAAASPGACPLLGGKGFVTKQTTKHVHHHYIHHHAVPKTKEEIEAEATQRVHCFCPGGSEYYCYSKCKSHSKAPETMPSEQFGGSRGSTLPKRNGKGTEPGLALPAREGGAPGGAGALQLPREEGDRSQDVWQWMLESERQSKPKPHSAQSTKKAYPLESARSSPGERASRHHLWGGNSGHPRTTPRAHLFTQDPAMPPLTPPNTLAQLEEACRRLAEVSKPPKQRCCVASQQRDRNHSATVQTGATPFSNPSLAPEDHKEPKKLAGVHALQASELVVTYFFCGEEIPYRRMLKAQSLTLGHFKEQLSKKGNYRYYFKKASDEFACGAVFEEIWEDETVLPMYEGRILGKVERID
For orientation: Immunoblotting shows a protein as a band on a membrane.

Test [3] can be described thus: Inhibition of Wnt3A/[…] pathway activity in mouse L cell expressing Wnt3a assessed as inhibition of […] accumulation at 10 uM after 24 hrs by Western blot analysis. In kind it is cell-based.
A short description of test [4]: Inhibition of Wnt3A/[…] pathway activity in mouse L cell expressing Wnt3a assessed as decrease in phosphorylated Dvl2 level at 10 uM after 24 hrs by Western blot analysis. The format is cell-based.
The nature of test [5]: Inhibition of Wnt3A/[…] pathway activity in mouse L cell expressing Wnt3a assessed as decrease in phosphorylated Lrp6 level at 10 uM after 24 hrs by Western blot analysis. The format is cell-based.
Test [6] can be described thus: Inhibition of Wnt2/beta-[…] pathway activity in mouse L cell expressing Wnt2 and STF assessed as decreased firefly luciferase reporter expression. In kind it is cell-based.
A short description of test [7]: Inhibition of Wnt1/beta-[…] pathway activity in mouse L cell expressing Wnt1 and STF assessed as decreased firefly luciferase reporter expression. In kind it is cell-based. (A reporter such as luciferase makes a cellular process visible.)
A short description of test [8]: Inhibition of Wnt3A/[…] pathway activity in mouse L cell expressing Wnt3A and STF assessed as decreased firefly luciferase reporter expression. The format is cell-based. Put shortly:
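L-Wnt-STF cells (mouse L-cells stably carrying SuperTopFlash firefly luciferase reporter, control reporter and Wnt3A expression construct), ~5K per well; compounds added 24 hrs after seeding; luciferase activities read 24 hrs later; IC50s calculated from these dose-dependent assays.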

In test [9] the test system is DLD-1. The test can be described thus: Decrease in beta-[…] accumulation in human DLD1 cells expressing in APC mutant. The format is functional, cell-based.
The species named for another test is Danio rerio. The test can be described thus: Inhibition of caudal fin regeneration after mechanical resection in zebrafish at 10 uM after 7 days. The format is functional, organism-based. Put shortly:
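Zebrafish 3-6 months old anaesthetized in 0.02% Tricaine; half of caudal fin resected with razor blade; kept at 28°C in tank water with 10μM compound or DMSO; water and compound replenished daily over assay period.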

The target of test [10] is Axin-2 (Homo sapiens) (UniProt Q9Y2T1). In words: Induction of Axin2 stabilization in human DLD1 cells assessed as inhibition of Wnt/beta-[…] pathway. The format is cell-based. Conditions: DLD-1.
The next test relates to NCI-H460. In words: Antiproliferative activity against human H460 cells assessed as cellular ATP levels after 6 days by Cell-Titer Glow assay. In kind it is functional, cell-based. The method in brief:
(§2)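 Cancer cells seeded at 2.5K cells/well with carrier or compound, 0.5% DMSO final; medium with compound changed every 24 hrs for 5 days; on day 6 cellular ATP quantified by CellTiter-Glo luminescence.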

In test [11] the test system is DLD-1. The test can be described thus: Antiproliferative activity against human DLD1 cells assessed as cellular ATP levels after 6 days by Cell-Titer Glow assay. The format is functional, cell-based. Put shortly: as §2
The subject of the next test is DU-145. In words: Antiproliferative activity against human DU145 cells assessed as cellular ATP levels after 6 days by Cell-Titer Glow assay. In kind it is functional, cell-based. Put shortly: as §2
Test [12] deals with DLD-1. The test can be described thus: Antiproliferative activity against human DLD1 cells overexpressing beta-[…] assessed as renilla luciferase activity after 6 days. In kind it is functional, cell-based.
Test [13] deals with Axin-1 (Homo sapiens) (UniProt O15169). The test can be described thus: Induction of Axin1 protein stabilization in human DLD1 cells by Western blot analysis. The format is cell-based. Conditions: DLD-1. The method in brief:
as §1

Test [14] shares this target. The test can be described thus: Induction of Axin1 protein stabilization in human H460 cells by Western blot analysis. The format is cell-based.
In test [15] the target is T1, Protein-serine O-palmitoleoyltransferase porcupine (Homo sapiens). The test can be described thus: Displacement of IWP-PB from porcn in HEK293 lysate by Western blot analysis.
For test [16] the target is unchanged. The test can be described thus: Inhibition of porcn-mediated Lrp6 maturation in human DLD1 lysate by detergent solubility fractionation assessed as [3H]palmitate incorporation at 2.5 uM by autoradiography method.
Test [17] has the same target. The test can be described thus: Inhibition of porcn-mediated Shh palmitoylation in human DLD1 lysate by detergent solubility fractionation assessed as [3H]palmitate incorporation at 2.5 uM by autoradiography method.
The nature of test [18]: Inhibition of Wnt3A/[…] pathway activity in mouse L cell expressing Wnt3a assessed as inhibition of […] accumulation at 5 uM after 24 hrs by Western blot analysis. The format is cell-based.
Test [19] can be described thus: Inhibition of Wnt3A/[…] pathway activity in mouse L cell expressing Wnt3a assessed as decrease in phosphorylated Dvl2 level at 5 uM after 24 hrs by Western blot analysis. In kind it is cell-based.
A short description of test [20]: Inhibition of Wnt3A/[…] pathway activity in mouse L cell expressing Wnt3a assessed as decrease in phosphorylated Lrp6 level at 5 uM after 24 hrs by Western blot analysis. The format is cell-based.
Test [21] can be described thus: Inhibition of Notch pathway in mouse L cells at 2.5 uM.
For test [22], the target named is Axin-2 (Homo sapiens) (UniProt Q9Y2T1). The test can be described thus: Binding affinity to Axin2 IWR-IS in HEK293 cells. In kind it is cell-based.
Test [23] shares this target. The test can be described thus: Binding affinity at Axin2 in HEK293 cells by Western blot method. The format is cell-based.

Axin-1 (Homo sapiens), sequence (O15169 whole entry): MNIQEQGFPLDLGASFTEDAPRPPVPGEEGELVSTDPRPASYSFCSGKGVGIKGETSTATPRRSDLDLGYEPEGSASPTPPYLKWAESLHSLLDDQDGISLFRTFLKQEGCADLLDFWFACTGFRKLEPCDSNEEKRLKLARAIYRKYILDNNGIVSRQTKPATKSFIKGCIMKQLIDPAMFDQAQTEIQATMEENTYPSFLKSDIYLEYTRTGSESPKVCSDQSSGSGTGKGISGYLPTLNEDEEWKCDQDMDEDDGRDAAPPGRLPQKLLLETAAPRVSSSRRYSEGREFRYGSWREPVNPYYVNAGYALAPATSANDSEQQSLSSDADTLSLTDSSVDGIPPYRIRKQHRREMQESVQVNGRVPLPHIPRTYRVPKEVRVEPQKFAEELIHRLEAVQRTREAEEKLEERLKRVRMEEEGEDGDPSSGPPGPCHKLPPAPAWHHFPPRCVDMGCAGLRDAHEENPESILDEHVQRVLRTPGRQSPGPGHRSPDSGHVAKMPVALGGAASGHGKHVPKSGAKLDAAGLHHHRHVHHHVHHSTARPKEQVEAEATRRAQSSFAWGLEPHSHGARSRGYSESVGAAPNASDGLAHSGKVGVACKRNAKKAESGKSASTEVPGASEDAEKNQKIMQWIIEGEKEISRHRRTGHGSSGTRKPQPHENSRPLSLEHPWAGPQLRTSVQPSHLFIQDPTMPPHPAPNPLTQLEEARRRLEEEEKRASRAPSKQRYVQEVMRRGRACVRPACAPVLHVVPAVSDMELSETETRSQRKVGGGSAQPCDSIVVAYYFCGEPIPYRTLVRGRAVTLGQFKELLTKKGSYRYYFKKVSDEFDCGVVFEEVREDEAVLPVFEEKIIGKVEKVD

Turning to `Cc1ccc2nc(NC(=O)CSc3nc4c(c(=O)n3Cc3ccccc3)SCC4)sc2c1`, the “Inhibition (active/inactive)” value in test [1] was “Active”.
Regarding `O=C(NC1CCCC1)c1ccc(Cn2c(=O)c3ccccc3n(Cc3cc(=O)n4ccccc4n3)c2=O)cc1`, at Axin-2 (Homo sapiens) [2], the result was Active. For the same compound, the inhibition result (in [3]; in test [6]; in test [7]; in [8]; with DLD-1 [9]) was “Active” each time. The inhibition entry in test [4] and in [5] was “inactive” in each case.
As to `O=C(Nc1cccc2cccnc12)c1ccc(N2C(=O)[C@@H]3[C@H](C2=O)[C@H]2C=C[C@@H]3C2)cc1`, the inhibition result in the test listed under Danio rerio was “inactive”. Also, the outcome at Axin-2 (Homo sapiens) [10] was inactive.
As for `CC1Cc2nc(SCC(=O)Nc3nc4ccccc4s3)n(Cc3ccccc3)c(=O)c2S1` (stereo unspecified), in [1], the “Inhibition (active/inactive)” value was “Active”.
`O=C(O)c1ccc(N2C(=O)[C@@H]3[C@H](C2=O)[C@@H]2C=C[C@H]3C2)cc1`: the inhibition result in the test filed under Danio rerio was “inactive”. The outcome on Axin-2 (Homo sapiens) [10] was inactive.
For the compound `Cc1cccc2nc(Cn3c(=O)n(CC4CCC(C(=O)NCc5ccccc5)CC4)c(=O)c4ccccc43)cc(=O)n12` (stereo unspecified), the result on Axin-2 (Homo sapiens) [2], with DLD-1 [11], with DU-145, on Axin-1 (Homo sapiens) [13] and on Axin-1 (Homo sapiens) [14] was Active. Further, the inhibition entry (in [3]; in test [6]; in [7]; in test [8]; in the test filed under Danio rerio; in the test with DLD-1 [9]) was “Active” throughout. The inhibition result in [4] and in test [5] was “inactive” each time. In addition, the result in the test on NCI-H460 and with DLD-1 [12] was inactive.
Turning to `COc1ccc(-n2nc(C(=O)NCC(=O)Nc3nc4ccc(OC)cc4s3)c3ccccc3c2=O)cc1`, the inhibition entry in [15], in test [18], in test [19] and in test [20] was “Active” each time. The inhibition result (in [16]; in [17]; in the test filed under Danio rerio; in [21]) was “inactive” each time.
Take `Cc1ccc2nc(NC(=O)CSc3nc4c(c(=O)n3-c3ccc(F)cc3)SCC4)sc2c1`: the inhibition result (in test [17]; in the test filed under Danio rerio; in test [21]) was “inactive” throughout. The inhibition result in test [18], in test [19] and in test [20] was “Active” throughout.
With `O=C(CSc1nc2c(c(=O)n1-c1ccccc1)SCC2)Nc1nccs1`, in [1], the “Inhibition (active/inactive)” value is “Active”.
With `Cc1ccc2nc(NC(=O)CSc3nc4c(c(=O)n3-c3ccc(CNC(=O)CCOCCOCCOCCNC(=O)CCCC[C@@H]5SC[C@@H]6NC(=O)N[C@@H]65)cc3)SCC4)sc2c1`, the “Inhibition (active/inactive)” value in test [1] was “Active”. In addition, the outcome at Axin-2 (Homo sapiens) [22] and on Axin-2 (Homo sapiens) [23] was Active.
For `COc1ccccc1-n1c(SCC(=O)Nc2nc3ccc(C)cc3s2)nc2c(c1=O)SCC2`, the inhibition result (in test [17]; in the test filed under Danio rerio; in test [21]) was “inactive” throughout. The inhibition entry in test [18], in test [19] and in [20] was “Active” throughout.
As to `N#Cc1ccccc1Cn1c(=O)n(CC2CCC(C(=O)NCc3ccccc3)CC2)c(=O)c2ccccc21` (stereo unspecified), the result on Axin-2 (Homo sapiens) [2] was Active. The inhibition result (in test [3]; in [6]; in test [7]; in [8]; with DLD-1 [9]) was “Active” in each case. Further, the inhibition result in [4] and in test [5] was “inactive” throughout.
